{"data": "Measurements of several laboratories", "target": "Serine/threonine-protein kinase N1 (PKN1, Homo sapiens, UniProt Q16512)"}
{"Structure (SMILES)": "COc1cnc(Nc2cccc(S(N)(=O)=O)c2)nc1N1CCN(c2ccccc2)C(=O)C1", "assay": "binding, competition with immobilised ligand", "conditions": "1 µM", "remaining binding": "98%"}
{"Structure (SMILES)": "Nc1ncc2c(n1)-c1c([nH]c3ccc(C#CC4CC4)cc13)CCCC2", "assay": "binding, competition with immobilised ligand", "conditions": "1 µM", "remaining binding": "78%"}
{"Structure (SMILES)": "COc1ccc2cc(OCC3(C(=O)O)CN(C(=O)c4ccc(F)cc4)C3)ccc2c1", "assay": "cell-free assay, competition with immobilised ligand", "conditions": "1 µM", "remaining binding": "100%"}
{"Structure (SMILES)": "CN(C)c1nccc(-c2cnc3ncccn23)n1", "assay": "binding", "conditions": "1 µM", "remaining binding": "100%"}
{"Structure (SMILES)": "CCc1ccccc1C(=O)Nc1n[nH]c2c(C)c(F)c(C3C(C#N)=C(C)N(C)C(C)=C3C#N)cc12", "assay": "cell-free assay, competition with immobilised ligand", "conditions": "1 µM", "remaining binding": "100%"}
{"Structure (SMILES)": "N[C@@H]1CCN(c2nccc(-c3cnn4ncccc34)n2)C1", "assay": "binding", "conditions": "1 µM", "remaining binding": "93%"}
{"Structure (SMILES)": "CCOCCn1cc(C(=O)Nc2ccc(-n3nc(-c4cccnc4)cc3C(F)(F)F)cn2)ccc1=O", "assay": "cell-free assay, competition with immobilised ligand", "conditions": "1 µM", "remaining binding": "76%"}
{"Structure (SMILES)": "C[C@@H]1CCN(c2nccc(-c3cnn4ncccc34)n2)C1", "assay": "binding", "conditions": "1 µM", "remaining binding": "84%"}
{"Structure (SMILES)": "O=C(NCCCN1CCOCC1)c1ccc(Nc2ncc(Cl)c(-c3ccc(Cl)s3)n2)cc1", "assay": "binding, competition with immobilised ligand", "conditions": "1 µM", "remaining binding": "39%"}
{"Structure (SMILES)": "CN(c1nccc(-c2cnn3ncccc23)n1)C1CC1", "assay": "binding", "conditions": "1 µM", "remaining binding": "100%"}
{"Structure (SMILES)": "C[C@@H](c1ccc(-n2cnc3c(N)ncnc32)cc1)N1CCc2nn(C)c(Cc3ccccc3)c2C1=O", "assay": "binding, competition with immobilised ligand", "conditions": "0.1 µM", "remaining binding": "98%"}
{"Structure (SMILES)": "CN(CCCC(F)(F)F)c1nccc(-c2cnn3ncccc23)n1", "assay": "binding", "conditions": "1 µM", "remaining binding": "100%"}
{"Structure (SMILES)": "CNC(=O)[C@@H]1CC[C@@H](n2c(-c3ccc4cnccc4c3)nc3ccc(C(=O)NCc4cccc(C(N)=O)c4)cc32)C1", "assay": "binding, competition with immobilised ligand", "conditions": "1 µM", "remaining binding": "92%"}
{"Structure (SMILES)": "CN(C)c1ncnc(-c2ccc3nc(Nc4cc(CN5CCN(C(=O)CC(F)(F)F)CC5)ccn4)[nH]c3c2)c1Cl", "assay": "cell-free assay, competition with immobilised ligand", "conditions": "1 µM", "remaining binding": "100%"}
{"Structure (SMILES)": "COc1ccnn2ncc(-c3ccnc(N(C)C)n3)c12", "assay": "binding", "conditions": "1 µM", "remaining binding": "74%"}
{"Structure (SMILES)": "CC1=C(C#N)C(c2ccc3c(c2)c(NC(=O)c2ccccc2C)nn3C)C(C#N)=C(C)N1", "assay": "cell-free assay, competition with immobilised ligand", "conditions": "1 µM", "remaining binding": "78%"}
{"Structure (SMILES)": "F[C@@H]1CCN(c2nccc(-c3cnn4ncccc34)n2)C1", "assay": "binding", "conditions": "1 µM", "remaining binding": "100%"}
{"Structure (SMILES)": "O=C(NCC1CCOCC1)c1n[nH]cc1NC(=O)c1c(F)cccc1F", "assay": "binding, competition with immobilised ligand", "conditions": "1 µM", "remaining binding": "100%"}
{"Structure (SMILES)": "O=C(c1ccc(Nc2nccc(-c3cc4ccccc4s3)n2)cc1)N1CCC(N2CCCC2)CC1", "assay": "binding, competition with immobilised ligand", "conditions": "1 µM", "remaining binding": "12%"}
{"Structure (SMILES)": "CNC(=O)Nc1ccc2c(c1)[C@@]1(CC2)OC(=O)N(CC(=O)N(Cc2ccc(F)cc2)[C@@H](C)C(F)(F)F)C1=O", "assay": "cell-free assay, competition with immobilised ligand", "conditions": "1 µM", "remaining binding": "98%"}
{"Structure (SMILES)": "O=C(c1ccc(Nc2ncc(Cl)c(-c3ccc(Cl)s3)n2)cc1)N1CCC(N2CCCC2)CC1", "assay": "binding, competition with immobilised ligand", "conditions": "1 µM", "remaining binding": "25%"}
{"Structure (SMILES)": "C=CC(=O)N1CCC(C(=O)NCC(=O)N2CCN(c3nc(-c4cnc(N)nc4C(F)F)nc(N4CCOCC4)n3)CC2)CC1", "assay": "binding, competition with immobilised ligand", "conditions": "1 µM", "remaining binding": "83%"}
